Values belong to the compound of their own block, whether it stands above or below them. Calls of active or inactive are those of the source. No cut-off for these calls is given here.
How the values were obtained:
Homo sapiens [1] = species: Homo sapiens; experiment: Inhibition of TNFalpha-stimulated NF-kappaB (unknown origin) activation expressed in HEK293 cells at 20 ug/ml incubated for 6 hrs with TNFalpha followed by incubation in dark for 30 mins by luciferase reporter gene assay relative to control; format: cell-based
Method in brief: (§1)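 HEK293 cells stably carrying NF-κB-responsive luciferase reporter (selected with 1 mg/mL G418) seeded, after 24 h stimulated with TNF-α 0.2 μg/mL, then exposed to compounds for 6 h; lysate incubated with luciferase substrate 30 min in dark, luminescence read. Screening at 20 µg/mL as percent inhibition; IC50 from nine concentrations, 0.78-20 μM. PS-341 reference.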

[2] = Cytotoxicity against HEK293 cells assessed as cell viability at 20 ug/ml relative to control; format: cell-based; conditions: human, read-out: Activity
Method in brief: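 HEK293/NF-κB reporter cells exposed to compounds at 20 µg/mL; cytotoxicity assessed.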

MCF7 = experiment: Antiproliferative activity against human MCF7 cells after 48 hrs by MTT assay; format: functional, cell-based; conditions: MCF7, 48 h
Method in brief: (§2)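 Tumour cell lines MCF-7, A549, H157, HepG2 and HL-60 were tested by MTT method; doxorubicin served as positive control.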

HepG2 = experiment: Antiproliferative activity against human HepG2 cells after 48 hrs by MTT assay; format: functional, cell-based; conditions: HepG2, 48 h; method in brief: as §2
NCI-H157 = experiment: Antiproliferative activity against human NCI-H157 cells after 48 hrs by MTT assay; format: functional, cell-based; conditions: NCI-H157, 48 h; method in brief: as §2
A549 = experiment: Antiproliferative activity against human A549 cells after 48 hrs by MTT assay; format: functional, cell-based; conditions: A549, 48 h; method in brief: as §2
[3] = Inhibition of TNFalpha-stimulated NF-kappaB (unknown origin) activation expressed in HEK293 cells incubated for 6 hrs with TNFalpha followed by incubation in dark for 30 mins by luciferase reporter gene assay; format: cell-based; conditions: Homo sapiens; method in brief: as §1
HL-60 = experiment: Antiproliferative activity against human HL60 cells after 48 hrs by MTT assay; format: functional, cell-based; conditions: HL-60, 48 h; method in brief: as §2
Homo sapiens [4] = species: Homo sapiens; experiment: Inhibition of TNFalpha-stimulated NF-kappaB (unknown origin) activation assessed as IkappaBalpha degradation at 10 uM after 4 hrs by Western blot analysis

SMILES: CC(=O)[C@H]1CC[C@H]2[C@@H]3CC=C4C[C@@H](OC(=O)NCCNC(=O)/C(C#N)=C/c5ccc(O)cc5)CC[C@]4(C)[C@H]3CC[C@]12C
- inhibition (Homo sapiens [1]): 44.9%

- IC50 (MCF7): 6.1 µM
- IC50 (HepG2): > 50 µM
- IC50 (NCI-H157): 17.9 µM
- IC50 (A549): > 50 µM
- IC50 [3]: 7.1 µM
- IC50 (HL-60): 45.6 µM
SMILES: CC(=O)[C@H]1CC[C@H]2[C@@H]3CC=C4C[C@@H](OC(=O)NCCNC(=O)/C(C#N)=C/c5cccc(F)c5)CC[C@]4(C)[C@H]3CC[C@]12C
- viability at 20 ug/ml [2]: 60.8%
- inhibition (Homo sapiens [1]): 64.2%

SMILES: COc1ccccc1/C=C(\C#N)C(=O)NCCNC(=O)O[C@H]1CC[C@@]2(C)C(=CC[C@H]3[C@@H]4CC[C@H](C(C)=O)[C@@]4(C)CC[C@@H]32)C1
- inhibition (Homo sapiens [1]): 17.8%

SMILES: COc1cc(/C=C(\C#N)C(=O)NCCNC(=O)O[C@H]2CC[C@@]3(C)C(=CC[C@H]4[C@@H]5CC[C@H](C(C)=O)[C@@]5(C)CC[C@@H]43)C2)ccc1O
- inhibition (Homo sapiens [1]): 34.6%

SMILES: COc1ccc(/C=C(\C#N)C(=O)NCCNC(=O)O[C@H]2CC[C@@]3(C)C(=CC[C@H]4[C@@H]5CC[C@H](C(C)=O)[C@@]5(C)CC[C@@H]43)C2)cc1
- inhibition (Homo sapiens [1]): 22.3%

- IC50 (MCF7): > 50 µM
- IC50 (HepG2): > 50 µM
- IC50 (NCI-H157): > 50 µM
- IC50 (A549): > 50 µM
- IC50 [3]: 12.4 µM
- IC50 (HL-60): > 50 µM
SMILES: CC(=O)[C@H]1CC[C@H]2[C@@H]3CC=C4C[C@@H](OC(=O)NCCNC(=O)CC#N)CC[C@]4(C)[C@H]3CC[C@]12C
- viability at 20 ug/ml [2]: 87.9%
- inhibition (Homo sapiens [1]): 74.4%

- IC50 (MCF7): 6.5 µM
- IC50 (HepG2): > 50 µM
- IC50 (NCI-H157): 30.6 µM
- IC50 (A549): 36.2 µM
- IC50 [3]: 2.5 µM
- IC50 (HL-60): 11.2 µM
SMILES: CC(=O)[C@H]1CC[C@H]2[C@@H]3CC=C4C[C@@H](OC(=O)NCCNC(=O)/C(C#N)=C/c5cccc([N+](=O)[O-])c5)CC[C@]4(C)[C@H]3CC[C@]12C
- viability at 20 ug/ml [2]: 54.7%
- inhibition (Homo sapiens [1]): 83.9%

SMILES: COc1cc(/C=C(\C#N)C(=O)NCCNC(=O)O[C@H]2CC[C@@]3(C)C(=CC[C@H]4[C@@H]5CC[C@H](C(C)=O)[C@@]5(C)CC[C@@H]43)C2)cc(O)c1OC
- inhibition (Homo sapiens [1]): 22.6%

SMILES: CC(=O)[C@H]1CC[C@H]2[C@@H]3CC=C4C[C@@H](OC(=O)NCCNC(=O)/C(C#N)=C/c5cccc(Cl)c5)CC[C@]4(C)[C@H]3CC[C@]12C
- inhibition (Homo sapiens [1]): 46.4%

- IC50 [3]: 0.03 µM
SMILES: CC(C)C[C@H](NC(=O)[C@H](Cc1ccccc1)NC(=O)c1cnccn1)B(O)O [BORTEZOMIB]

SMILES: CC(=O)[C@H]1CC[C@H]2[C@@H]3CC=C4C[C@@H](OC(=O)NCCNC(=O)/C(C#N)=C/c5ccc6c(c5)OCCO6)CC[C@]4(C)[C@H]3CC[C@]12C
- inhibition (Homo sapiens [1]): 4.2%

SMILES: COc1ccc(/C=C(\C#N)C(=O)NCCNC(=O)O[C@H]2CC[C@@]3(C)C(=CC[C@H]4[C@@H]5CC[C@H](C(C)=O)[C@@]5(C)CC[C@@H]43)C2)cc1O
- inhibition (Homo sapiens [1]): 14.5%

SMILES: CC(=O)[C@H]1CC[C@H]2[C@@H]3CC=C4C[C@@H](OC(=O)NCCNC(=O)/C(C#N)=C/c5ccc(N(C)C)cc5)CC[C@]4(C)[C@H]3CC[C@]12C
- inhibition (Homo sapiens [1]): 1.2%

SMILES: CC(=O)[C@H]1CC[C@H]2[C@@H]3CC=C4C[C@@H](OC(=O)NCCNC(=O)/C(C#N)=C/c5ccccc5)CC[C@]4(C)[C@H]3CC[C@]12C
- inhibition (Homo sapiens [1]): 46.7%

SMILES: CC(=O)[C@H]1CC[C@H]2[C@@H]3CC=C4C[C@@H](OC(=O)NCCNC(=O)/C(C#N)=C/c5ccc(C(C)C)cc5)CC[C@]4(C)[C@H]3CC[C@]12C
- inhibition (Homo sapiens [1]): 2.1%

SMILES: CC(=O)[C@H]1CC[C@H]2[C@@H]3CC=C4C[C@@H](OC(=O)NCCNC(=O)/C(C#N)=C/c5ccc(Br)cc5)CC[C@]4(C)[C@H]3CC[C@]12C
- inhibition (Homo sapiens [1]): 15.9%

SMILES: CC(=O)[C@H]1CC[C@H]2[C@@H]3CC=C4C[C@@H](OC(=O)NCCNC(=O)/C(C#N)=C/c5ccc(F)cc5)CC[C@]4(C)[C@H]3CC[C@]12C
- inhibition (Homo sapiens [1]): 43.1%

- inhibition (Homo sapiens [4]): Active
- IC50 (MCF7): > 50 µM
- IC50 (HepG2): > 50 µM
- IC50 (NCI-H157): > 50 µM
- IC50 (A549): > 50 µM
- IC50 [3]: 10.3 µM
- IC50 (HL-60): 10.1 µM
SMILES: CC(=O)[C@H]1CC[C@H]2[C@@H]3CC=C4C[C@@H](OC(=O)NCCNC(=O)/C(C#N)=C/c5ccc([N+](=O)[O-])cc5)CC[C@]4(C)[C@H]3CC[C@]12C
- viability at 20 ug/ml [2]: 74.5%
- inhibition (Homo sapiens [1]): 78.3%

SMILES: COc1cccc(/C=C(\C#N)C(=O)NCCNC(=O)O[C@H]2CC[C@@]3(C)C(=CC[C@H]4[C@@H]5CC[C@H](C(C)=O)[C@@]5(C)CC[C@@H]43)C2)c1
- inhibition (Homo sapiens [1]): 22.2%

SMILES: COc1ccc(/C=C(\C#N)C(=O)NCCNC(=O)O[C@H]2CC[C@@]3(C)C(=CC[C@H]4[C@@H]5CC[C@H](C(C)=O)[C@@]5(C)CC[C@@H]43)C2)cc1OC
- inhibition (Homo sapiens [1]): 5.8%

SMILES: CC(=O)[C@H]1CC[C@H]2[C@@H]3CC=C4C[C@@H](OC(=O)NCCNC(=O)/C(C#N)=C/c5cccc(Br)c5)CC[C@]4(C)[C@H]3CC[C@]12C
- inhibition (Homo sapiens [1]): 30.9%

SMILES: CCN(CC)c1ccc(/C=C(\C#N)C(=O)NCCNC(=O)O[C@H]2CC[C@@]3(C)C(=CC[C@H]4[C@@H]5CC[C@H](C(C)=O)[C@@]5(C)CC[C@@H]43)C2)cc1
- inhibition (Homo sapiens [1]): 0.5%

SMILES: CC(=O)[C@H]1CC[C@H]2[C@@H]3CC=C4C[C@@H](OC(=O)NCCNC(=O)/C(C#N)=C/c5ccc(O)c(O)c5)CC[C@]4(C)[C@H]3CC[C@]12C
- inhibition (Homo sapiens [1]): 59.3%

SMILES: COc1cc(/C=C(\C#N)C(=O)NCCNC(=O)O[C@H]2CC[C@@]3(C)C(=CC[C@H]4[C@@H]5CC[C@H](C(C)=O)[C@@]5(C)CC[C@@H]43)C2)cc(OC)c1O
- inhibition (Homo sapiens [1]): 5%

SMILES: CC(=O)[C@H]1CC[C@H]2[C@@H]3CC=C4C[C@@H](OC(=O)NCCNC(=O)/C(C#N)=C/c5ccc(Cl)cc5)CC[C@]4(C)[C@H]3CC[C@]12C
- inhibition (Homo sapiens [1]): 18.8%

- IC50 (MCF7): > 50 µM
- IC50 (HepG2): > 50 µM
- IC50 (NCI-H157): > 50 µM
- IC50 (A549): > 50 µM
- IC50 [3]: 12.2 µM
- IC50 (HL-60): > 50 µM
SMILES: CC(=O)[C@H]1CC[C@H]2[C@@H]3CC=C4C[C@@H](OC(=O)NCCNC(=O)OC(C)(C)C)CC[C@]4(C)[C@H]3CC[C@]12C
- viability at 20 ug/ml [2]: 85.5%
- inhibition (Homo sapiens [1]): 76.6%

- IC50 (MCF7): 4.4 µM
- IC50 (NCI-H157): 0.61 µM
- IC50 (A549): 11 µM
- IC50 (HL-60): 0.91 µM
SMILES: COc1cccc2c1C(=O)c1c(O)c3c(c(O)c1C2=O)C[C@@](O)(C(=O)CO)C[C@@H]3O[C@H]1C[C@H](N)[C@H](O)[C@H](C)O1 [DOXORUBICIN]

- IC50 (MCF7): > 50 µM
- IC50 (HepG2): > 50 µM
- IC50 (NCI-H157): 24.5 µM
- IC50 (A549): > 50 µM
- IC50 [3]: 7.5 µM
- IC50 (HL-60): > 100 µM
SMILES: CC(=O)[C@H]1CC[C@H]2[C@@H]3CC=C4C[C@@H](OC(=O)NCCNC(=O)/C(C#N)=C/c5ccc(C#N)cc5)CC[C@]4(C)[C@H]3CC[C@]12C
- viability at 20 ug/ml [2]: 64.4%
- inhibition (Homo sapiens [1]): 64.4%

- IC50 (MCF7): 8.8 µM
- IC50 (HepG2): > 50 µM
- IC50 (NCI-H157): 21.3 µM
- IC50 (A549): 30.9 µM
- IC50 [3]: 3.3 µM
- IC50 (HL-60): 15.6 µM
SMILES: CC(=O)[C@H]1CC[C@H]2[C@@H]3CC=C4C[C@@H](OC(=O)NCCNC(=O)/C(C#N)=C/c5cccc(C#N)c5)CC[C@]4(C)[C@H]3CC[C@]12C
- viability at 20 ug/ml [2]: 59.6%
- inhibition (Homo sapiens [1]): 81.4%
